# Laboratory results reported in ChEMBL document CHEMBL1142061, “The 6-fluoro-8-methoxy quinolone gatifloxacin down-regulates interleukin-8 production in prostate cell line PC-3” (Antimicrob Agents Chemother, 2007).
# Active and inactive are the calls of the source. The calls are words filed in the database; no cut-off is given here.
# Key:
# PC-3 [1] = experiment: Suppression of PMA-stimulated IL8 secretion in human PC3 cells; format: functional
# Method in brief: (§1)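 Cells seeded, transfected 24 h later, given GFLX 16 μg/ml 24 h after transfection. Then serum-free medium with fresh GFLX plus stimulus: PGN 1 μg/ml, M. hominis membrane fraction 0.1 μg/ml or […] for 6 h; TNF-α 10 ng/ml for 2 h. IL-8 in supernatant by ELISA; means ± SD, three experiments.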
# PC-3 [2] = experiment: Suppression IL8 secretion in human PC3 cells at 16 ug/ml added simultaneously with TNF alpha; format: functional
# Method in brief: (§2)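 PC-3 cells seeded 2 × 10^5/well and grown 24 h. GFLX 16 μg/ml added together with TNF-α (0, 5, 10, 25 ng/ml), or 30 or 60 min after it. Total TNF-α exposure 120 min. Secreted IL-8 measured by ELISA; means ± SD of three experiments.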
# PC-3 [3] = experiment: Inhibition of peptidoglycan-induced NF kappaB activation in human PC3 cells at 16 ug/ml; format: functional, cell-based
# Method in brief: (§3)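 Cells transiently transfected (FuGENE 6) with NF-κB firefly luciferase reporter plus pRL-TK Renilla control. After 24 h, GFLX 16 μg/ml for 24 h, then serum-free medium with GFLX again. Stimulation: PGN 1 μg/ml or M. hominis membrane fraction 0.1 μg/ml for 6 h, TNF-α 10 ng/ml for 2 h. Dual luciferase read-out; three experiments.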
# PC-3 [4] = experiment: Reduction of peptidoglycan-stimulated IL8 secretion in human PC3 cells; format: functional; parameters: scale not given: the % may be the effect or the level left; method in brief: as §1
# PC-3 [5] = experiment: Inhibition of Mycoplasma hominis-induced NF kappaB activation in human PC3 cells at 16 ug/ml; format: functional, cell-based; method in brief: as §3
# PC-3 [6] = experiment: Suppression of TNF alpha-stimulated IL8 secretion in human PC3 cells; format: functional, cell-based; method in brief: as §1
# PC-3 [7] = experiment: Suppression of TNF alpha-stimulated IL8 D-170 mutant promoter activity in human PC3 cells at 16 ug/ml dual luciferase reporter assay; format: functional, cell-based
# Method in brief: (§4)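 PC-3 cells seeded 4 × 10^4/well and transfected with an IL-8 5′-deletion luciferase construct plus pRL-TK. 24 h later, GFLX 16 μg/ml for 24 h. Then serum-free medium, fresh GFLX and TNF-α 10 ng/ml for 2 h. Promoter activity by dual luciferase assay; means ± SD of three experiments.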
# PC-3 [8] = experiment: Inhibition of TNF alpha-stimulated IL8 mRNA expression in human PC3 cells at 16 ug/ml after 48 hrs; format: functional, cell-based
# Method in brief: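 PC-3 cells seeded 4 × 10^5 per 35-mm dish, grown 24 h, then GFLX 16 μg/ml for 48 h with medium and drug refreshed every 24 h. Cells moved to serum-free RPMI with GFLX and given TNF-α 10 ng/ml for 4 h. TRIzol RNA, oligo(dT) RT, 23-cycle PCR for IL-8 and β-actin. Densitometric IL-8/β-actin band ratio.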
# PC-3 [9] = experiment: Decrease in IL8 secretion in human PC3 cells at 16 ug/ml; format: functional; parameters: scale not given: the % may be the effect or the level left
# Method in brief: (§5)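 PC-3 cells seeded 2 × 10^5/well, grown 24 h, washed with PBS and switched to serum-free RPMI 1640. GFLX added (0.1 N NaOH vehicle control) and cells incubated 24 h without stimulus. IL-8 in medium quantified by ELISA; means ± SD of three experiments.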
# PC-3 [10] = experiment: Suppression of TNF alpha-stimulated IL8 D-188 mutant promoter activity in human PC3 cells at 16 ug/ml dual luciferase reporter assay; format: functional, cell-based; method in brief: as §4
# PC-3 [11] = experiment: Reduction of Mycoplasma hominis-stimulated IL8 secretion in human PC3 cells; format: functional; parameters: scale not given: the % may be the effect or the level left; method in brief: as §1
# PC-3 [12] = experiment: Suppression of TNF alpha-stimulated IL8 promoter activity in human PC3 cells; format: functional, cell-based
# Method in brief: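 PC-3 cells transfected with IL-8 promoter (−1481 to +44 bp) in pGL3-Basic plus pRL-TK. 24 h later, GFLX at 0, 2, 4 or 16 μg/ml for 24 h. Serum-free medium with same GFLX and TNF-α 10 ng/ml for 2 h. Dual luciferase read-out; means ± SD, three experiments.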
# PC-3 [13] = experiment: Decrease in IL8 secretion in human PC3 cells at 4 ug/ml; format: functional; parameters: scale not given: the % may be the effect or the level left; method in brief: as §5
# PC-3 [14] = experiment: Suppression of TNF alpha-stimulated IL8 secretion in human PC3 cells at 16 ug/ml added 30 mins after stimulation; format: functional; conditions: PC-3, 0.5 h; method in brief: as §2
# PC-3 [15] = experiment: Suppression of 0.1 ng/ml LPS-stimulated IL8 secretion in human PC3 cells; format: functional
# PC-3 [16] = experiment: Cytotoxicity against human PC3 cells at 2 ug/ml relative to control; format: cell-based
# Method in brief: (§6)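 PC-3 cells seeded 5 × 10^4/well, grown 24 h, then exposed to GFLX (from 2 mg/ml stock in 0.1 N NaOH; equal NaOH as control) for 48 h. Viability read with a modified MTT method (cell counting kit 8), expressed as % of untreated controls; mean ± SD, n = 3.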
# PC-3 [17] = experiment: Cytotoxicity against human PC3 cells at 16 ug/ml relative to control; format: cell-based; method in brief: as §6
# PC-3 [18] = experiment: Cytotoxicity against human PC3 cells at 4 ug/ml relative to control; format: cell-based; method in brief: as §6
# PC-3 [19] = experiment: Suppression of TNF alpha-stimulated IL8 D-240 mutant promoter activity in human PC3 cells at 16 ug/ml dual luciferase reporter assay; format: functional, cell-based; method in brief: as §4
# [20] = Decrease in IL8 secretion in human prostatic myofibroblast cells at 4 ug/ml; format: functional; parameters: scale not given: the % may be the effect or the level left
# PC-3 [21] = experiment: Decrease in IL8 secretion in human PC3 cells; format: functional, cell-based; method in brief: as §5
# PC-3 [22] = experiment: Suppression of TNF alpha-stimulated IL8 mutant promoter activity in human PC3 cells at 16 ug/ml by dual luciferase reporter assay
# PC-3 [23] = experiment: Suppression of 1 ng/ml LPS-stimulated IL8 secretion in human PC3 cells; format: functional
# [24] = Decrease in IL8 secretion in human prostatic myofibroblast cells at 16 ug/ml; format: functional; parameters: scale not given: the % may be the effect or the level left
# PC-3 [25] = experiment: Suppression of TNF alpha-stimulated IL8 secretion in human PC3 cells at 16 ug/ml added 60 mins after stimulation; format: functional, cell-based; method in brief: as §2
# PC-3 [26] = experiment: Inhibition of TNF alpha-induced NF kappaB activation in human PC3 cells at 16 ug/ml; format: functional, cell-based; method in brief: as §3
smiles,measurement,setting,value
COc1c(N2CCNC(C)C2)c(F)cc2c(=O)c(C(=O)O)cn(C3CC3)c12 (stereo unspecified) [GATIFLOXACIN],Activity,PC-3 [1],34%
same,Activity,PC-3 [2],37%
same,Activity,PC-3 [3],inactive
same,Activity,PC-3 [4],42%
same,Activity,PC-3 [5],inactive
same,Activity,PC-3 [6],Active
same,Activity,PC-3 [7],inactive
same,Activity,PC-3 [8],Active
same,Activity,PC-3 [9],38%
same,Activity,PC-3 [10],Active
same,Activity,PC-3 [11],52%
same,Activity,PC-3 [12],Active
same,Activity,PC-3 [13],22%
same,inhibition at 16 µg/mL,PC-3 [14],25%
same,Activity,PC-3 [15],19%
same,Activity,PC-3 [16],97.6%
same,Activity,PC-3 [17],96.6%
same,Activity,PC-3 [18],100%
same,Activity,PC-3 [19],Active
same,Activity,[20],19%
same,Activity,PC-3 [21],Dose-dependent effect
same,Activity,PC-3 [22],Active
same,Activity,PC-3 [23],16%
same,Activity,[24],50%
same,Activity,PC-3 [25],Active
same,Activity,PC-3 [26],inactive
